Each structure is given as a SMILES string. Active and inactive are the calls of the source. The rule behind the calls is not given here.

One assay concerns MGC-803. Briefly: Induction of mitochondrial dysfunction in human MGC-803 cells assessed as downregulation of procaspase-9 expression at 5 to 10 uM incubated for 24 hrs by Western blot analysis. The class given is functional, cell-based. The following applies: dose 5-10 µM. In outline:
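Western blot of caspase 9, 3, 7, PARP and γH2A.X in MGC-803 lysates after 24 h exposure to 5, 7.5 or 10 μM; band quantitation; mean ± SD from three independent experiments.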
For orientation: Immunoblotting shows a protein as a band on a membrane.

Another assay relates to HGC-27. In words: Antiproliferative activity against human HGC-27 cells assessed as inhibition of cell growth incubated for 72 hrs by MTT assay. In kind it is functional, cell-based. Particulars: HGC-27, 72 h. In short, it runs like this:
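Antiproliferative screen in gastric cancer lines MGC-803, HGC-27 and BGC-823 by MTT assay; IC50 reported as mean ± SD.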
On the technique in general: Tetrazolium dyes change colour on reduction, which living cells bring about.

In general, IC50 refers to the concentration needed to halve the response being measured. For `Cc1cc(N2CC[C@@H](C)[C@@H](N(C)c3ncnc4[nH]ccc34)C2)n2nc(SCc3ccc(C(F)(F)F)cc3)nc2n1`, the outcome with MGC-803 was Active. In addition, the half-inhibitory concentration (IC50) in the assay on HGC-27 turned out to be 9.54 µM.

The record behind these values is ChEMBL document CHEMBL5244249, “Discovery of tofacitinib derivatives as orally active antitumor agents based on the scaffold hybridization strategy” (Eur J Med Chem, 2020).
